Results from ChEMBL document CHEMBL2311436, “Synthesis of acylated glycoconjugates as templates to investigate in vitro biopharmaceutical properties” (Bioorg Med Chem Lett, 2013).

Columns and labels:
Liver microsomes [1] = experiment: In vitro intrinsic clearance in human liver microsomes assessed per milligram; format: ADME, Microsome
Method in brief: (§1)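 Compounds were incubated with human liver microsomes, and mass spectrometry monitored parent loss and the appearance of mono-, di- and tri-acylated and fully deacylated hydrolysis products.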

Plasma = experiment: (§2) Degradation half life in human plasma; format: ADME, cell-free
Method in brief: (§3)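 Compounds were incubated in human plasma at 37 °C, and ester hydrolysis was followed by mass spectrometry. Tri-, di- and mono-acylated intermediates and the fully deacylated product were tracked by their characteristic molecular weights.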

Liver microsomes [2] = experiment: In vitro intrinsic clearance in human liver microsomes assessed per milligram of protein in presence of NADPH; format: ADME, Microsome; method in brief: as §1
Albumin = Albumin (Homo sapiens, UniProt P02768); experiment: Binding affinity to human serum albumin by chromatographic HSA binding assay; format: ADME; conditions: isolated protein
Method in brief: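 Protein binding was estimated from retention time on an immobilized human serum albumin (HSA) HPLC column, correlated against standard compounds with known protein binding values. This was used in place of equilibrium dialysis or ultrafiltration because the esters may deacylate under those conditions.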

[3] = as §2; format: ADME, cell-free; method in brief: as §3

Sequence of Albumin (P02768 whole entry): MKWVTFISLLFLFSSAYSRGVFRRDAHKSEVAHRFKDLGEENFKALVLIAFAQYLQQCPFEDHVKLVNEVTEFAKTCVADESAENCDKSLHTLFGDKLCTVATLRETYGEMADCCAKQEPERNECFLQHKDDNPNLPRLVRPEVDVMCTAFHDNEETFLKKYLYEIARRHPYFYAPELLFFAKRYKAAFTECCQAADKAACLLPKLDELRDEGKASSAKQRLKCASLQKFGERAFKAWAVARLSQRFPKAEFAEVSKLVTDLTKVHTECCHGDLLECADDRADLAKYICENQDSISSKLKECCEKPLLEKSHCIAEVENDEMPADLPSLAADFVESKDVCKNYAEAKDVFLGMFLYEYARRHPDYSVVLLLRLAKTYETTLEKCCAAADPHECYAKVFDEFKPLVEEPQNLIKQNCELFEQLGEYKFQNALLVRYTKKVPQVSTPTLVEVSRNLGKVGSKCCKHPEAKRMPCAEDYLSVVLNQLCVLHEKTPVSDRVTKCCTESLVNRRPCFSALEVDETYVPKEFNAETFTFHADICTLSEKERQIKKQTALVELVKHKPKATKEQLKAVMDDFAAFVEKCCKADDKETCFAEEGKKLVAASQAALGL

Structure (SMILES) | CLH (Liver microsomes [1]) | t1/2 (Plasma) | CLH (Liver microsomes [2]) | Activity (Albumin) | half-life [3]
CC(C)CC(=O)OC[C@H]1O[C@@H](n2cc(-c3ccccc3)nn2)[C@H](OC(=O)CC(C)C)[C@@H](OC(=O)CC(C)C)[C@@H]1OC(=O)CC(C)C | < 7 µL/min | Stable | < 7 µL/min | < 99% | –
CCCCC(=O)OC[C@H]1O[C@@H](n2cc(-c3ccccc3)nn2)[C@H](OC(=O)CCCC)[C@@H](OC(=O)CCCC)[C@@H]1OC(=O)CCCC | < 7 µL/min | Stable | < 7 µL/min | < 99% | –
CCCC(=O)OC[C@H]1O[C@@H](n2cc(-c3ccccc3)nn2)[C@H](OC(=O)CCC)[C@@H](OC(=O)CCC)[C@@H]1OC(=O)CCC | 83 µL/min | – | 69 µL/min | 96% | 555 min
CC(=O)OC[C@H]1O[C@@H](n2cc(-c3ccccc3)nn2)[C@H](OC(C)=O)[C@@H](OC(C)=O)[C@@H]1OC(C)=O | 423 µL/min | – | 397 µL/min | 59% | 55 min
CCC(=O)OC[C@H]1O[C@@H](n2cc(-c3ccccc3)nn2)[C@H](OC(=O)CC)[C@@H](OC(=O)CC)[C@@H]1OC(=O)CC | ND(Unstable) | – | ND(Unstable) | 88% | 26 min
OC[C@H]1O[C@@H](n2cc(-c3ccccc3)nn2)[C@H](O)[C@@H](O)[C@@H]1O | < 7 µL/min | Stable | < 7 µL/min | 19% | –
